The entries come from a sample that favours hits as a whole.
IDH1 R132H inh: IDH1 R132H (human) inhibition; inhibition, % at 10 µM; IDH1 R132H reductase, diaphorase/resazurin fluorescence, 60 min; actives 0.18% (n = 70,000); in the data active = inhibition above about 34%; inconclusive = no clear call, values can overlap the other calls; inactive = below about 11%;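 also: 0% = DMSO and 100% = no enzyme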
KDM4C inh: KDM4C (human) demethylase inhibition | GST-KDM4C 2-372, H3K9me3 peptide, LANCE TR-FRET | inhibition, % at 12.5 µM | actives 0.15% (n = 96,000);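 active = mean replicate inhibition above about 25%, with at least 55% of replicates also reaching it, limit read from the data, passing the limit was not always enough; inconclusive = only one of those two conditions met; inactive = neither condition met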
Target sequence (Q9H3R0 2-372 limits assumed): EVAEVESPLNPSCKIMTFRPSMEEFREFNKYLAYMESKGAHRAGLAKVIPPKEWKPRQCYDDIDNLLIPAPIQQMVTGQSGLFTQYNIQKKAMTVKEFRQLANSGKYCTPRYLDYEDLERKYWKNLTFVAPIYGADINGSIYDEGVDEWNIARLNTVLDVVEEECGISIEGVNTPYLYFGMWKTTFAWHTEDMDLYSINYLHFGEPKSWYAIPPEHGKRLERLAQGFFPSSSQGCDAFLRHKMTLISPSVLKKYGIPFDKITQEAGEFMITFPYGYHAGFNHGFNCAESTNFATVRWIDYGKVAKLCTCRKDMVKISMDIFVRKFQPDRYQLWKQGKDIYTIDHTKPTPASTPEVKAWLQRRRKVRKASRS
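System – N-terminal GST-fused human GASC-1 (KDM4C) fragment, residues 2-372 · Input – enzyme final amount 10 nM · Technique – LANCE TR-FRET, Eu antibody, ULight-streptavidin, EDTA, ex 340 nm, em 618/671 nm · Medium – HEPES buffer, pH 7.5, plus ascorbate · Incubation – enzyme reaction 30 min, then detection 60 min, both room temperature · Reagent – H3K9me3 peptide with Fe(II)/2OG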
Pf Dd2 inh: P. falciparum Dd2 growth inhibition | actives 2.3% (n = 94,000) | activity change, % at 10 µM | SYBR Green, 72 h; hits give low values; in the data active = activity change below about -80%; inconclusive = no clear call, values can overlap the other calls
The depositor's hits bear a star; ? = inconclusive; . = no result shown.

SMILES | IDH1 R132H inh | KDM4C inh | Pf Dd2 inh
COc1ccc(S(=O)(=O)Nc2ccc3c(c2)C(=O)N([C@@H](C)CO)C[C@@H](C)[C@@H](CN(C)C(=O)Nc2ccc(C(F)(F)F)cc2)OCCCC[C@H](C)O3)cc1 | . | -1 | -87*
CC(C)C#Cc1cnc2c(c1)C(=O)N([C@H](C)CO)C[C@@H](C)[C@@H](CN(C)Cc1ccccc1F)O2 | 2 | -1 | .
CCCNC(=O)N1CCC2(CC1)CN(S(C)(=O)=O)[C@H](CO)c1c2c2ccc(OC)cc2n1C | . | 0 | -83*
Cc1noc(C)c1S(=O)(=O)N(C)C[C@@H]1OCCCC[C@H](C)Oc2ccc(NC(=O)Nc3cccc4ccccc34)cc2C(=O)N([C@H](C)CO)C[C@H]1C | 2 | 2 | -79
C[C@H]1CCCCO[C@H](CN(C)C(=O)Nc2ccc3c(c2)OCO3)[C@@H](C)CN([C@@H](C)CO)C(=O)c2cc(NC(=O)C3CCCCC3)ccc2O1 | -1 | -3 | -89*
CCOc1ccc(-n2c(SCc3cccc([N+](=O)[O-])c3)nnc2-c2ccncc2)cc1 | 0 | . | .
C[C@@H]1CCCCO[C@H](CN(C)S(=O)(=O)c2cn(C)cn2)[C@H](C)CN([C@@H](C)CO)C(=O)c2cc(NC(=O)CCCN(C)C)ccc2O1 | . | 5 | 51
O=C(CC1CC1)N1CC2(C1)[C@H](c1ccccc1)[C@@H](CO)N2Cc1ccc(F)cc1 | . | 0 | -66
C[C@@H]1CN([C@@H](C)CO)C(=O)c2cc(NC(=O)NC3CCCCC3)ccc2O[C@@H](C)CCCCO[C@H]1CN(C)C | . | 0 | .
C[C@H]1CN([C@@H](C)CO)C(=O)c2cccc(NC(=O)CCCCCC(=O)Nc3ccccc3N)c2O[C@H]1CN(C)Cc1ccc(-c2ccccc2)cc1 | 0 | -1 | -85*
Cc1ccccc1S(=O)(=O)N1CC(=O)N2[C@H](C1)[C@H](c1ccc(C#CCC3CCCC3)cc1)[C@@H]2CO | . | 0 | -40
O=C(C[C@@H]1CC[C@H](NC(=O)CC2CC2)[C@@H](CO)O1)NCc1ccc(Cl)cc1 | 0 | -1 | 8
Cc1noc(C)c1S(=O)(=O)N(C)C[C@@H]1OCCCC[C@H](C)Oc2ccc(NC(=O)Nc3cccc4ccccc34)cc2C(=O)N([C@H](C)CO)C[C@@H]1C | . | -6 | -20
Cc1noc(C)c1S(=O)(=O)Nc1ccc2c(c1)C(=O)N([C@@H](C)CO)C[C@H](C)[C@@H](CN(C)C(=O)NC(C)C)OCCCC[C@@H](C)O2 | 2 | -1 | -21
C[C@H](CO)N1C[C@H](C)[C@@H](CN(C)Cc2ccc(-c3ccccc3)cc2)Oc2c(NC(=O)c3ccc(-c4nccs4)cc3)cccc2C1=O | . | -5 | -86*
C[C@H]1CN([C@@H](C)CO)C(=O)c2cc(C#Cc3cccc(F)c3)cnc2O[C@H]1CN(C)C(=O)c1ccccc1F | 0 | 12 | -82*
C[C@H](CO)N1C[C@H](C)[C@H](CN(C)Cc2ccc(C(F)(F)F)cc2)OCCCC[C@H](C)Oc2ccc(NC(=O)CCCN(C)C)cc2C1=O | 1 | 2 | -86*
C[C@@H]1CN([C@H](C)CO)C(=O)c2cc(C#Cc3ccccc3F)cnc2O[C@H]1CN(C)C(=O)Cc1ccncc1 | . | -1 | -84*
CCNC(=O)C[C@H]1C=C[C@H](NC(=O)C2CC2)[C@H](CO)O1 | -1 | 0 | 13
C[C@@H]1CN([C@H](C)CO)C(=O)c2ccccc2-c2ccccc2CO[C@H]1CN(C)C(=O)Nc1cccc(Cl)c1Cl | . | . | -94*
Cc1ccc(S(=O)(=O)N(C)C[C@H]2OCCCC[C@H](C)Oc3ccc(NS(=O)(=O)c4ccc(F)cc4)cc3C(=O)N([C@@H](C)CO)C[C@H]2C)cc1 | 2 | -1 | -82*
CCCN(C)C[C@@H]1OCCCC[C@H](C)Oc2ccc(NC(=O)Nc3ccc(C(F)(F)F)cc3)cc2C(=O)N([C@@H](C)CO)C[C@@H]1C | . | 0 | -88*
O=C(NCC1CC1)[C@H]1[C@H](CO)[C@H]2Cn3c(cccc3=O)[C@H]2N1Cc1cccc(F)c1 | . | 1 | 13
C[C@@H]1CN([C@H](C)CO)C(=O)c2cc(NC(=O)Nc3ccccc3)ccc2O[C@@H](C)CCCCO[C@@H]1CN(C)C(=O)Cc1ccccc1 | 0 | -1 | -75
C[C@H](CO)N1C[C@H](C)[C@H](CN(C)C(=O)Nc2ccc3c(c2)OCO3)OCCCC[C@H](C)Oc2ccc(NC(=O)C3CCCCC3)cc2C1=O | . | -2 | -47
SMILES | IDH1 R132H inh | KDM4C inh | Pf Dd2 inh
COc1cccc(NC(=O)N(C)C[C@H]2Oc3cc(C#Cc4ccncc4)ccc3S(=O)(=O)N([C@@H](C)CO)C[C@H]2C)c1 | -4 | -2 | -31
COc1cccc(C#Cc2cnc3c(c2)C(=O)N([C@H](C)CO)C[C@H](C)[C@@H](CN(C)C(=O)C2CCOCC2)O3)c1 | . | -1 | -81*
CCCNC(=O)N1CC2(CCN(Cc3cccc(OC)c3)CC2)c2c(n(C)c3cc(OC)ccc23)[C@H]1CO | . | -1 | -72
Cc1ccc(S(=O)(=O)N(C)C[C@@H]2OCCCC[C@@H](C)Oc3ccc(NC(=O)CCCN(C)C)cc3C(=O)N([C@H](C)CO)C[C@H]2C)cc1 | . | 4 | -76
C[C@@H]1CCCCO[C@@H](CN(C)C(=O)C2CCCCC2)[C@@H](C)CN([C@H](C)CO)C(=O)c2cc(NC(=O)C3CCCCC3)ccc2O1 | 1 | 14 | -70
CCN(C[C@@H]1[C@@H](c2ccc(C3=CCCCC3)cc2)[C@@H](CO)N1C(C)=O)C(C)=O | . | 4 | -11
C[C@H](NC(=O)C[C@H]1C=C[C@H](NC(=O)C2CCOCC2)[C@@H](CO)O1)c1ccccc1 | 0 | 0 | 9
COc1cccc(-c2cn(CC[C@H]3CC[C@@H](NC(C)=O)[C@H](CO)O3)nn2)c1 | 0 | -1 | 12
C[C@@H]1CN([C@@H](C)CO)C(=O)c2cc(NC(=O)Nc3ccccc3)ccc2O[C@@H]1CN(C)Cc1ccc(-c2ccccc2)cc1 | 2 | -3 | 27
C[C@@H]1CCCCO[C@@H](CN(C)Cc2ccc(Cl)c(Cl)c2)[C@H](C)CN([C@@H](C)CO)C(=O)c2cc(NC(=O)Nc3ccc(C(F)(F)F)cc3)ccc2O1 | . | -3 | -85*
C[C@@H]1CN([C@@H](C)CO)C(=O)c2cc(NC(=O)Nc3ccccc3)ccc2O[C@@H](C)CCCCO[C@@H]1CN(C)Cc1ccc2c(c1)OCO2 | . | -2 | ?
CCC(=O)N1CC2(CN(C(=O)Nc3ccc(F)cc3)C2)c2c([nH]c3cc(OC)ccc23)[C@@H]1CO | . | 0 | -84*
C[C@@H]1CCCCO[C@H](CN(C)S(=O)(=O)c2ccc(F)cc2)[C@@H](C)CN([C@@H](C)CO)C(=O)c2cc(NC(=O)Cc3ccccc3)ccc2O1 | . | 1 | -76
C[C@@H]1CN([C@@H](C)CO)S(=O)(=O)c2ccc(C#Cc3ccncc3)cc2O[C@H]1CN(C)S(=O)(=O)c1ccc(F)cc1 | -1 | -6 | -86*
C[C@@H]1CN([C@H](C)CO)C(=O)c2cccc(NC(=O)c3nc4ccccc4s3)c2O[C@@H]1CN(C)Cc1ccc(C(=O)Nc2ccccc2N)cc1 | 0 | -1 | -88*
